Source: ChEMBL document CHEMBL5303300, “EUbOPEN Chemogenomics Library - Multiplex” (2023)
Where “and” joins values, the source holds several entries; their conditions need not be identical. Equal entries are not always repeated.

Test system: Fibroblast
Test: Multiplex assay against human fibroblast
Format: toxicity, cell-based
Conditions: number of replicates 2
Summary of the method: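 Compound was added to live cells that had been stained at seeding with Hoechst33342, BioTracker Green Microtubule Cytoskeleton Dye, MitoTracker Red and Annexin V Alexa Fluor 680, and imaging followed on a CQ1 microscope at 37°C and 5% CO2. CellPathfinder machine-learning gating divided cells into Hoechst high-intensity objects or normal cells, normal cells into healthy, pyknosed or fragmented nuclei, and pyknosed cells into mitotic or apoptotic. Tubulin, mitochondrial-mass and membrane-permeability phenotypes are per cents of healthy-nucleus cells.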

[1] = 12 h, 1 µM, compound concentration 1 uM
[2] = 12 h, 10 µM, compound concentration 10 uM
[3] = 24 h, 1 µM, compound concentration 1 uM
[4] = 24 h, 10 µM, compound concentration 10 uM
[5] = 48 h, 1 µM, compound concentration 1 uM
[6] = 48 h, 10 µM, compound concentration 10 uM

## COc1ccc(F)c(F)c1C(=O)c1cnc(NC2CCN(S(C)(=O)=O)CC2)nc1N [RG-547]
[1]
  Population Apoptotic (%): 48% and 56%
  Population Fragmented Nuclei (%): 5% and 8%
  Population Healthy Nuclei (%): 78% and 70%
  Population Hoechst High Intensity Objects (%): 0%
  Population Membrane Permeable-Phenotype (%): 2% and 5%
  Population Mitochondria Different-Phenotype (%): 0%
  Population Mitotic Cells (%): 51% and 43%
  Population Normal (%): 100%
  Population Pyknosed Nuclei (%): 15% and 20%
  Population Tubulin-Different-Phenotype (%): 2% and 9%
  Total Cell Count: 173 and 188
[2]
  Population Apoptotic (%): 50% and 56%
  Population Fragmented Nuclei (%): 13% and 12%
  Population Healthy Nuclei (%): 73% and 72%
  Population Hoechst High Intensity Objects (%): 0%
  Population Membrane Permeable-Phenotype (%): 7% and 5%
  Population Mitochondria Different-Phenotype (%): 3% and 2%
  Population Mitotic Cells (%): 50% and 43%
  Population Normal (%): 99% and 100%
  Population Pyknosed Nuclei (%): 13% and 15%
  Population Tubulin-Different-Phenotype (%): 30% and 17%
  Total Cell Count: 192 and 209
[3]
  Population Apoptotic (%): 57% and 67%
  Population Fragmented Nuclei (%): 9% and 10%
  Population Healthy Nuclei (%): 77% and 69%
  Population Hoechst High Intensity Objects (%): 0%
  Population Membrane Permeable-Phenotype (%): 4% and 5%
  Population Mitochondria Different-Phenotype (%): 1% and 0%
  Population Mitotic Cells (%): 42% and 32%
  Population Normal (%): 100%
  Population Pyknosed Nuclei (%): 13% and 20%
  Population Tubulin-Different-Phenotype (%): 7%
  Total Cell Count: 196 and 184
[4]
  Population Apoptotic (%): 61% and 75%
  Population Fragmented Nuclei (%): 9% and 11%
  Population Healthy Nuclei (%): 72% and 74%
  Population Hoechst High Intensity Objects (%): 0%
  Population Membrane Permeable-Phenotype (%): 7% and 5%
  Population Mitochondria Different-Phenotype (%): 6% and 4%
  Population Mitotic Cells (%): 38% and 25%
  Population Normal (%): 100%
  Population Pyknosed Nuclei (%): 18% and 13%
  Population Tubulin-Different-Phenotype (%): 35% and 26%
  Total Cell Count: 194 and 201
[5]
  Population Apoptotic (%): 44% and 71%
  Population Fragmented Nuclei (%): 20% and 11%
  Population Healthy Nuclei (%): 44% and 70%
  Population Hoechst High Intensity Objects (%): 3% and 0%
  Population Mitochondria Different-Phenotype (%): 9% and 0%
  Population Mitotic Cells (%): 55% and 28%
  Population Normal (%): 96% and 100%
  Population Pyknosed Nuclei (%): 36% and 17%
[6]
  Population Apoptotic (%): 84% and 68%
  Population Fragmented Nuclei (%): 8% and 11%
  Population Healthy Nuclei (%): 62%
  Population Hoechst High Intensity Objects (%): 0%
  Population Membrane Permeable-Phenotype (%): 17% and 18%
  Population Mitochondria Different-Phenotype (%): 2% and 6%
  Population Mitotic Cells (%): 15% and 31%
  Population Normal (%): 100%
  Population Pyknosed Nuclei (%): 28% and 25%
  Population Tubulin-Different-Phenotype (%): 43% and 38%
  Total Cell Count: 179 and 184

## CCN1C(=O)N(c2c(F)c(OC)cc(OC)c2F)Cc2cnc3[nH]c(CN4CCOCC4)cc3c21 [PEMIGATINIB]
[1]
  Population Apoptotic (%): 60% and 45%
  Population Fragmented Nuclei (%): 8%
  Population Healthy Nuclei (%): 75% and 58%
  Population Hoechst High Intensity Objects (%): 0%
  Population Membrane Permeable-Phenotype (%): 3% and 8%
  Population Mitochondria Different-Phenotype (%): 1%
  Population Mitotic Cells (%): 40% and 54%
  Population Normal (%): 99% and 100%
  Population Pyknosed Nuclei (%): 15% and 33%
  Population Tubulin-Different-Phenotype (%): 13% and 14%
  Total Cell Count: 220 and 246
[2]
  Population Apoptotic (%): 57% and 38%
  Population Fragmented Nuclei (%): 12% and 20%
  Population Healthy Nuclei (%): 53% and 51%
  Population Hoechst High Intensity Objects (%): 0%
  Population Membrane Permeable-Phenotype (%): 8% and 12%
  Population Mitochondria Different-Phenotype (%): 1% and 4%
  Population Mitotic Cells (%): 42% and 61%
  Population Normal (%): 100%
  Population Pyknosed Nuclei (%): 33% and 28%
  Population Tubulin-Different-Phenotype (%): 37% and 26%
  Total Cell Count: 134 and 190
[3]
  Population Apoptotic (%): 72% and 67%
  Population Fragmented Nuclei (%): 8% and 7%
  Population Healthy Nuclei (%): 76% and 61%
  Population Hoechst High Intensity Objects (%): 0%
  Population Membrane Permeable-Phenotype (%): 5% and 7%
  Population Mitochondria Different-Phenotype (%): 1% and 0%
  Population Mitotic Cells (%): 27% and 32%
  Population Normal (%): 99% and 100%
  Population Pyknosed Nuclei (%): 15% and 30%
  Population Tubulin-Different-Phenotype (%): 7% and 14%
  Total Cell Count: 237 and 226
[4]
  Population Apoptotic (%): 69% and 46%
  Population Fragmented Nuclei (%): 16% and 20%
  Population Healthy Nuclei (%): 57% and 50%
  Population Hoechst High Intensity Objects (%): 0%
  Population Membrane Permeable-Phenotype (%): 3% and 5%
  Population Mitochondria Different-Phenotype (%): 3%
  Population Mitotic Cells (%): 30% and 53%
  Population Normal (%): 100%
  Population Pyknosed Nuclei (%): 26% and 28%
  Population Tubulin-Different-Phenotype (%): 29% and 11%
  Total Cell Count: 136 and 182
[5]
  Population Apoptotic (%): 75% and 71%
  Population Fragmented Nuclei (%): 10%
  Population Healthy Nuclei (%): 76% and 60%
  Population Hoechst High Intensity Objects (%): 0%
  Population Membrane Permeable-Phenotype (%): 5% and 3%
  Population Mitochondria Different-Phenotype (%): 0%
  Population Mitotic Cells (%): 24% and 28%
  Population Normal (%): 99%
  Population Pyknosed Nuclei (%): 13% and 28%
  Population Tubulin-Different-Phenotype (%): 5% and 8%
  Total Cell Count: 240 and 232
[6]
  Population Apoptotic (%): 81% and 83%
  Population Fragmented Nuclei (%): 17% and 25%
  Population Healthy Nuclei (%): 57% and 51%
  Population Hoechst High Intensity Objects (%): 0%
  Population Membrane Permeable-Phenotype (%): 5% and 8%
  Population Mitochondria Different-Phenotype (%): 1%
  Population Mitotic Cells (%): 18% and 16%
  Population Normal (%): 100%
  Population Pyknosed Nuclei (%): 25% and 22%
  Population Tubulin-Different-Phenotype (%): 25% and 18%
  Total Cell Count: 128 and 166
